# Assay results gathered from unrelated publications.
# ADRA1B: Alpha-1B adrenergic receptor (ADRA1B, Homo sapiens, UniProt P35368)
# CASP1: Caspase-1 (CASP1, Homo sapiens, UniProt P29466)
# PPARA: Peroxisome proliferator-activated receptor alpha (PPARA, Homo sapiens, UniProt Q07869)
Compound,target,observed,mode,technique,Ki
CCCCN1CCC(COC(=O)c2ccc(N)c(OCF)c2)CC1,ADRA1B,cell-free assay,,radioligand,> 10000 nM
CSC[C@H]1CN(Cc2c[nH]c3c(N)ncnc23)C[C@@H]1O,"5'-methylthioadenosine/S-adenosylhomocysteine nucleosidase (Staphylococcus aureus, UniProt Q5HFG2)",enzyme activity,inhibitor,,7.8 nM
O=C1c2ccccc2CCCN1CCCCN1CCN(c2ccccn2)CC1,ADRA1B,ligand displacement,,radioligand,2540 nM
CC(=O)N[C@@H](CC(C)C)C(=O)N[C@@H](CC(C)C)C(=O)N[C@@H](CCCN=C(N)N)C(=O)N[C@H](C(=O)N[C@@H](CCCCN)C(=O)N[C@@H](CCCN=C(N)N)C(N)=O)C(C)C,"Neuroendocrine convertase 2 (Homo sapiens, UniProt P16519)",enzyme activity,inhibitor,,1600 nM
CC(=O)N[C@@H](CCCNC(=N)N)C(=O)NCCOCCOCC(=O)N[C@H](CC(=O)O)C(=O)N1CCC[C@H]1B(O)O,"Prolyl endopeptidase (PREP, Homo sapiens, UniProt P48147)",enzyme activity,inhibitor,fluorescence,23.9 nM
NCCCCC(c1ccccc1)(c1ccccc1)c1ccccc1,"Kinesin-like protein KIF11 (KIF11, Homo sapiens, UniProt P52732)",ATPase activity,inhibitor,,1670 nM
CCCC[C@H](NC(=O)C1CN(C)C1)c1ncc(-c2cc3ccccc3nc2OC)[nH]1,"Histone deacetylase 3 (HDAC3, Homo sapiens, UniProt O15379)",enzyme activity,inhibitor,,273 nM
O=c1c(O)c(-c2ccc(O)c(O)c2)oc2cc(O)cc(O)c12,CASP1,enzyme activity,inhibitor,fluorescence,> 300000 nM
CC1(COc2ccc(CC3SC(=O)NC3=O)cc2)CCCCC1 (stereo not shown),PPARA,ligand displacement,,TR-FRET,141000 nM
COc1ccc2c(c1)C(=O)N(CCN1CCN(c3ccccc3OC)CC1)C2,ADRA1B,ligand displacement,,radioligand,38.7 nM
CS(=O)(=O)Nc1ccc[nH]c1=S,"Insulin-degrading enzyme (IDE, Homo sapiens, UniProt P14735)",cell-free assay,inhibitor,,> 200000 nM
O=c1c(O)c(-c2cc(O)c(O)c(O)c2)oc2cc(O)cc(O)c12,CASP1,enzyme activity,inhibitor,fluorescence,14300 nM
O=C(Nc1ccc(Oc2ncccn2)cc1C(=O)O)c1ccc(Cl)cc1Cl,PPARA,ligand displacement,,TR-FRET,4420 nM
